In ChEMBL document CHEMBL1149822, “Synthesis, antimicrobial and anti-inflammatory activities of some 1,2,4-triazolo[3,4-b][1,3,4]thiadiazoles and 1,2,4-triazolo[3,4-b][1,3,4]thiadiazines bearing trichlorophenyl moiety” (2008):
≈ marks a conversion by molar mass, not a printed value.

Assays:
[1] = system: Escherichia coli; assay: Antibacterial activity against Escherichia coli ATTC 25922 after 16 to 18 hrs by serial plate dilution method; assay type: functional; details: ATCC25922
How it was run: (§1)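 Serial dilutions were made in Mueller-Hinton broth in tubes, adjusted to […] with phosphate buffer, and inoculated with a standardized bacterial suspension. Tubes were incubated at 37 °C for 16–18 h. MIC was taken as the lowest concentration with no visible growth.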

[2] = system: Escherichia coli; assay: microbe, parasite or virus in culture; assay type: functional; details: ATCC25922, read-out: IZ
[3] = system: Klebsiella pneumoniae; assay: Antibacterial activity against Klebsiella pneumoniae after 16 to 18 hrs by serial plate dilution method; assay type: functional; how it was run: as §1
[4] = system: Klebsiella pneumoniae; assay: microbe, parasite or virus in culture; assay type: functional; details: read-out: IZ
[5] = system: Pseudomonas aeruginosa; assay: Antibacterial activity against Pseudomonas aeruginosa ATTC 27853 after 16 to 18 hrs by serial plate dilution method; assay type: functional; details: ATCC27853; how it was run: as §1
[6] = system: Pseudomonas aeruginosa; assay: microbe, parasite or virus in culture; assay type: functional; details: ATCC27853, read-out: IZ
[7] = system: Staphylococcus aureus; assay: Antibacterial activity against Staphylococcus aureus ATTC 25923 after 16 to 18 hrs by serial plate dilution method; assay type: functional; how it was run: as §1
[8] = system: Staphylococcus aureus; assay: Antibacterial activity against Staphylococcus aureus ATTC 25923 at […] ug/ml after 3 to 4 days; assay type: functional; details: read-out: IZ
[9] = system: Talaromyces marneffei; assay: Antifungal activity against Penicillium marneffei by serial plate dilution method; assay type: functional
How it was run: (§2)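 Agar of peptone 1 g, D-glucose 4 g and agar 2 g per 100 mL water, pH 5.7, was lawned with a fungal spore suspension in normal saline. The excess was decanted and plates were dried at 37 °C for 1 h. Wells were punched and compounds in DMSO were added, with a DMSO control. Plates were run in triplicate at 37 °C for 3–4 days, and the inhibition zone diameter was measured.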

[10] = system: Talaromyces marneffei; assay: Antifungal activity against Penicillium marneffei at […] ug/ml after 3 to 4 days; assay type: functional; details: read-out: IZ
[11] = system: Trichophyton mentagrophytes; assay: Antifungal activity against Trichophyton mentagrophytes by serial plate dilution method; assay type: functional
[12] = system: Trichophyton mentagrophytes; assay: Antifungal activity against Trichophyton mentagrophytes at […] ug/ml after 3 to 4 days; assay type: functional; details: read-out: IZ
[13] = system: Aspergillus flavus; assay: Antifungal activity against Aspergillus flavus NCIM 524 by serial plate dilution method; assay type: functional; how it was run: as §2
[14] = system: Aspergillus flavus; assay: Antifungal activity against Aspergillus flavus NCIM 524 at […] ug/ml after 3 to 4 days; assay type: functional; details: read-out: IZ
[15] = system: Aspergillus fumigatus; assay: Antifungal activity against Aspergillus fumigatus NCIM 902 by serial plate dilution method; assay type: functional
[16] = system: Aspergillus fumigatus; assay: Antifungal activity against Aspergillus fumigatus NCIM 902 at 6.5 ug/ml after 3 to 4 days; assay type: functional; details: read-out: IZ; how it was run: as §2
[17] = system: Rattus norvegicus; assay: Antiinflammatory activity against carrageenan-induced paw oedema in albino rat at 50 mg/kg, po relative to control; assay type: functional
How it was run: (§3)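 Albino rats of 180–250 g were fasted 18 h and placed in groups of six. Samples were suspended in 2% w/v acacia mucilage, and the vehicle group served as control. 30 min after dosing, carrageenan (1 mg mL⁻¹, 0.1 mL) was injected subcutaneously into the right hind paw. Paw volume was measured immediately and at 3 h, and % oedema inhibition was calculated versus vehicle controls.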

[18] = system: Klebsiella pneumoniae; assay: Antibacterial activity against Klebsiella pneumoniae at 12 ug/ml after 3 to 4 days; assay type: functional; details: read-out: IZ
How it was run: (§4)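 Agar well diffusion. Plates were seeded with a bacterial suspension, the excess was decanted and plates were dried at 37 °C for 1 h. Wells were punched and compounds in DMSO were added, with DMSO wells as control. Plates were run in triplicate at 37 °C for 3–4 days and zones of inhibition were scored.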

[19] = system: Staphylococcus aureus; assay: Antibacterial activity against Staphylococcus aureus ATTC 25923 at 12 ug/ml after 3 to 4 days; assay type: functional; details: read-out: IZ; how it was run: as §4
[20] = system: Talaromyces marneffei; assay: Antifungal activity against Penicillium marneffei at 12 ug/ml after 3 to 4 days; assay type: functional; details: read-out: IZ; how it was run: as §2
[21] = system: Aspergillus fumigatus; assay: Antifungal activity against Aspergillus fumigatus NCIM 902 at 12 ug/ml after 3 to 4 days; assay type: functional; details: read-out: IZ; how it was run: as §2
[22] = system: Trichophyton mentagrophytes; assay: Antifungal activity against Trichophyton mentagrophytes at 3.125 ug/ml after 3 to 4 days; assay type: functional; details: read-out: IZ; how it was run: as §2
[23] = system: Aspergillus flavus; assay: Antifungal activity against Aspergillus flavus NCIM 524 at 3.125 ug/ml after 3 to 4 days; assay type: functional; details: read-out: IZ; how it was run: as §2
[24] = system: Aspergillus fumigatus; assay: Antifungal activity against Aspergillus fumigatus NCIM 902 at […] ug/ml after 3 to 4 days; assay type: functional; details: read-out: IZ
[25] = system: Escherichia coli; assay: Antibacterial activity against Escherichia coli ATTC 25922 at 12 ug/ml after 3 to 4 days; assay type: functional; details: ATCC25922, read-out: IZ; how it was run: as §4
[26] = system: Klebsiella pneumoniae; assay: Antibacterial activity against Klebsiella pneumoniae at 25 ug/ml after 3 to 4 days; assay type: functional; details: read-out: IZ; how it was run: as §4
[27] = system: Pseudomonas aeruginosa; assay: Antibacterial activity against Pseudomonas aeruginosa ATTC 27853 at 25 ug/ml after 3 to 4 days; assay type: functional; details: ATCC27853, read-out: IZ; how it was run: as §4
[28] = system: Trichophyton mentagrophytes; assay: Antifungal activity against Trichophyton mentagrophytes at 25 ug/ml after 3 to 4 days; assay type: functional; details: read-out: IZ; how it was run: as §2
[29] = system: Aspergillus flavus; assay: Antifungal activity against Aspergillus flavus NCIM 524 at 25 ug/ml after 3 to 4 days; assay type: functional; details: read-out: IZ; how it was run: as §2
[30] = system: Rattus norvegicus; assay: Antiinflammatory activity against carrageenan-induced paw oedema in albino rat at 1.5 mg/kg, po, relative to control; assay type: functional; how it was run: as §3
[31] = system: Staphylococcus aureus; assay: microbe, parasite or virus in culture; details: read-out: IZ

Row | SMILES | MIC [1] | MIC [3] | MIC [5] | MIC [7] | MIC [9] | MIC [11] | MIC [13] | MIC [15] | zone of inhibition at 6.25 µg/mL [2] | zone of inhibition at 6.25 µg/mL [6] | zone of inhibition at 6.25 µg/mL [10] | zone of inhibition at 6.25 µg/mL [12] | zone of inhibition at 6.25 µg/mL [14] | inhibition in vivo at 50 mg/kg [17] | further results
1 | Cc1cc(C)cc(-c2nn3c(-c4cc(Cl)cc(Cl)c4Cl)nnc3s2)c1 | 6.25 µg/mL (≈ 15.3 µM) | 12 µg/mL (≈ 29.3 µM) | 6.25 µg/mL (≈ 15.3 µM) | 12 µg/mL (≈ 29.3 µM) | 12 µg/mL (≈ 29.3 µM) | 6.25 µg/mL (≈ 15.3 µM) | 6.25 µg/mL (≈ 15.3 µM) | 12 µg/mL (≈ 29.3 µM) | 16 mm | 16 mm |  | 16 mm | 16 mm |  | zone of inhibition at 12 µg/mL [18]: 11 mm; zone of inhibition at 12 µg/mL [19]: 11 mm; zone of inhibition at 12 µg/mL [20]: 11 mm; zone of inhibition at 12 µg/mL [21]: 11 mm
2 | Cc1cc(C2CCCCC2)n(O)c(=O)c1.NCCO [CICLOPIROX OLAMINE] |  |  |  |  | 6.25 µg/mL | 3.12 µg/mL | 3.12 µg/mL | 6.25 µg/mL |  |  | 16 mm |  |  |  | zone of inhibition at 3.125 µg/mL [22]: 27 mm; zone of inhibition at 3.125 µg/mL [23]: 25 mm; zone of inhibition at 6.25 µg/mL [24]: 16 mm
3 | COc1ccc2c(c1)c(CC(=O)O)c(C)n2C(=O)c1ccc(Cl)cc1 [INDOMETHACIN] |  |  |  |  |  |  |  |  |  |  |  |  |  |  | inhibition in vivo at 1.5 mg/kg [30]: 59.7%
4 | O=C(O)c1cn(C2CC2)c2cc(N3CCNCC3)c(F)cc2c1=O [CIPROFLOXACIN] |  | 6.25 µg/mL (≈ 18.9 µM) |  | 1.56 µg/mL (≈ 4.71 µM) |  |  |  |  | 16 mm | 16 mm |  |  |  |  | zone of inhibition at 6.25 µg/mL [4]: 16 mm; zone of inhibition at 1.56 µg/mL [31]: 22 mm

Further lines, with some results ahead:

Row | MIC [1] | MIC [3] | MIC [5] | MIC [7] | MIC [9] | MIC [11] | MIC [13] | MIC [15] | SMILES | zone of inhibition at 6.25 µg/mL [2] | zone of inhibition at 6.25 µg/mL [6] | zone of inhibition at 6.25 µg/mL [10] | zone of inhibition at 6.25 µg/mL [12] | zone of inhibition at 6.25 µg/mL [14] | inhibition in vivo at 50 mg/kg [17] | further results
5 | 6.25 µg/mL (≈ 15.2 µM) | 6.25 µg/mL (≈ 15.2 µM) | 6.25 µg/mL (≈ 15.2 µM) | 6.25 µg/mL (≈ 15.2 µM) | 6.25 µg/mL (≈ 15.2 µM) | 6.25 µg/mL (≈ 15.2 µM) | 6.25 µg/mL (≈ 15.2 µM) | 6.5 µg/mL (≈ 15.8 µM) | COc1ccc(-c2nn3c(-c4cc(Cl)cc(Cl)c4Cl)nnc3s2)cc1 | 16 mm | 16 mm | 16 mm | 16 mm | 16 mm | 25.8% | zone of inhibition at 6.25 µg/mL [4]: 16 mm; zone of inhibition at 6.25 µg/mL [8]: 16 mm; zone of inhibition at 6.5 µg/mL [16]: 16 mm
6 | 12 µg/mL (≈ 27.7 µM) | 25 µg/mL (≈ 57.8 µM) | 25 µg/mL (≈ 57.8 µM) | 12 µg/mL (≈ 27.7 µM) | 6.25 µg/mL (≈ 14.4 µM) | 25 µg/mL (≈ 57.8 µM) | 25 µg/mL (≈ 57.8 µM) | 6.25 µg/mL (≈ 14.4 µM) | Clc1cc(Cl)c(Cl)c(-c2nnc3sc(-c4cccc5cnccc45)nn23)c1 |  |  | 16 mm |  |  | 22.6% | zone of inhibition at 12 µg/mL [25]: 11 mm; zone of inhibition at 25 µg/mL [26]: < 10 mm; zone of inhibition at 12 µg/mL [19]: 11 mm; zone of inhibition at 6.25 µg/mL [24]: 16 mm; zone of inhibition at 25 µg/mL [27]: < 10 mm; zone of inhibition at 25 µg/mL [28]: < 10 mm; zone of inhibition at 25 µg/mL [29]: < 10 mm
7 | 6.25 µg/mL (≈ 16.4 µM) | 12 µg/mL (≈ 31.4 µM) | 6.25 µg/mL (≈ 16.4 µM) | 6.25 µg/mL (≈ 16.4 µM) | 12 µg/mL (≈ 31.4 µM) | 6.25 µg/mL (≈ 16.4 µM) | 6.25 µg/mL (≈ 16.4 µM) | 12 µg/mL (≈ 31.4 µM) | Clc1cc(Cl)c(Cl)c(-c2nnc3sc(-c4ccccc4)nn23)c1 | 16 mm | 16 mm |  | 16 mm | 16 mm | 16.1% | zone of inhibition at 12 µg/mL [18]: 11 mm; zone of inhibition at 6.25 µg/mL [8]: 16 mm; zone of inhibition at 12 µg/mL [20]: 11 mm; zone of inhibition at 12 µg/mL [21]: 11 mm
